Assay results: the EternaBench riboswitch data

System: MS2 coat protein
Assay: apparent Kd, MS2 coat protein; higher = weaker binding; RNA-MaP array; tryptophan 2.4 mM where present
How it was run: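 Apparent Kd: the median of filtered binding-curve fits from single clusters. Designs were transcribed on Illumina sequencing-chip clusters by stalled E. coli RNA polymerase and titrated with SNAP-549-labelled MS2 coat protein from 0.7 or 1.5 nM, doubling to 3 µM, in 100 mM Tris-HCl pH 7.5, 80 mM KCl, 4 mM MgCl2, BSA, DTT, yeast tRNA and Tween-20. Each series ran without and then with constant ligand, and green signal was normalised to red-channel RNA signal and control-cluster median Fmax.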

[1] = designed as: OFF switch for tryptophan, no ligand
[2] = ligand present: tryptophan, designed as: OFF switch for tryptophan
[3] = designed as: ON switch for tryptophan, no ligand
[4] = ligand present: tryptophan, designed as: ON switch for tryptophan

Q: How did the “apparent Kd” value [1] turn out when “ACAUGACAACAUGAGGAUCACCCAUGUCAUCGAGGACCGGUACGGCCGCCACUCGGUCAAUAUGAUACUUGUCAUGAACAUGAGG” was run?
A: Its value is 18.7 nM.

Q: What about the “apparent Kd” value [2] of the same sequence?
A: Its value is 23.5 nM.

Q: How did the “apparent Kd” value [1] turn out when “UUUGUAAUUGUCUGGUAGAUUUAUUUAUUUCGAGGACCGGUACGGCCGCCACUCGUUAAUUACAUGAGGAUCACCCAUGUUAGCU” was run?
A: Its value is 13.4 nM.

Q: And the “apparent Kd” value [2]?
A: The value was 13.2 nM.

Q: “CCUAUCCAGUCGGCCGCCACUGACCAUUUGGAACAGUGGGUGAAAACAUGAGGAUCACCCAUGUACAGGACCGGGACUGUAUAGG” was tested. Which “apparent Kd” value [1] did it give?
A: The value was 11.6 nM.

Q: What about the “apparent Kd” value [2] of the same sequence?
A: The value was 42 nM.

Q: For “AAUGGUCGUACUGGAAUGGUGAUCCUCAAACGAGGACCGGUACGGCCGCCACUCGAUAACAUGAGGAUCACCCAUGUAAUAAUAA”, which “apparent Kd” value [1] is on record?
A: Its value is 40.7 nM.

Q: What about the “apparent Kd” value [2] of the same sequence?
A: The value was 20.8 nM.

Q: How did the “apparent Kd” value [1] turn out when “AGUAUUGGAAACAGUACUAGUGAUCCGGUCCGAGGACCGGUACGGCCGCCACUCGAAUUAAAUAAACAUGAGGAUCACCCAUGUA” was run?
A: The value was 16.8 nM.

Q: What about the “apparent Kd” value [2] of the same sequence?
A: Its value is 46.1 nM.

Q: What does the source list for “CUACAUUUGUAGAAACCGGUCACCAUUAUUCGAGGACCGGUACGGCCGCCACUCGUAUCAUGUGAUACAUGAGGAUCACCCAUGU”?
A: apparent Kd [3]: 28.8 nM; apparent Kd [4]: 28.5 nM

Q: Which results are given for “AUACAUGAGGAUCACCCAUGUCCUCGUGAUCGAGGACCGGUACGGCCGCCACUCGGUCCUCGCGAGGUGGAGUCAAAGACUCCAA”?
A: apparent Kd [3]: 128 nM; apparent Kd [4]: 87.1 nM

Q: With “AAUAACAUGAGGAUCACCCAUGUAAGUAAACGAGGACCGGUACGGCCGCCACUCGAAUAAAUAAAGUACCGGUAAGAUCCAUAGA” as the sequence, how does the “apparent Kd” value [3] read?
A: Its value is 21.3 nM.

Q: And the “apparent Kd” value [4]?
A: The value was 23.9 nM.

Q: What does the source list for “UCGGUUUUCUACAUGAGGAUCACCCAUGUCCGAGGACCGGUACGGCCGCCACUCGCAAUCAAACAGACGUGGGCCAAAUUUGCGU”?
A: apparent Kd [1]: 10 nM; apparent Kd [2]: 14.3 nM

Q: With “AAGGCACGAGACAUGAGGAUCACCCAUGUUCGAGGACCGGUACGGCCGCCACUCGGUGGACUCAUGGUAAAGCCGGUGAGCCAAA” as the sequence, how does the “apparent Kd” value [3] read?
A: Its value is 19.4 nM.

Q: What about the “apparent Kd” value [4] of the same sequence?
A: The value was 37.2 nM.

Q: For “CUUAUAUAUACGGCCGCCACUUACUCAUGAGGUAACAACAUGAGGAUCACCCAUGUUUGAGGAUCAAGGACCGGGUAUAUAUAAG”, which “apparent Kd” value [3] is on record?
A: The value was 25.3 nM.

Q: And the “apparent Kd” value [4]?
A: The value was 18.2 nM.

Q: For “AGAUUCGACACGGCCGCCACUCGUGGAGGAUUUCCGAGUGUCGAACAUGAGGAUCACCCAUGUACGAGGACCGGGUGUUGAGUCU”, which “apparent Kd” value [1] is on record?
A: The value was 28.4 nM.

Q: And the “apparent Kd” value [2]?
A: Its value is 234 nM.

Q: Which “apparent Kd” value [1] does the source give for “AGAUUCGACACGGCCGCCACUCGAGACGGAUUUCCGAGUGUCGAACAUGAGGAUCACCCAUGUCCGAGGACCGGGUGUUGAGUCU” here?
A: Its value is 32.2 nM.

Q: What about the “apparent Kd” value [2] of the same sequence?
A: Its value is 401 nM.

Q: How did the “apparent Kd” value [3] turn out when “AAUAAUAGGUGAUCCUAACGAGUGGCAUAACGAGGACCGGUACGGCCGCCACUCGAACAUGAGGAUCACCCAUGUAGUCACUCGA” was run?
A: Its value is 189 nM.

Q: And the “apparent Kd” value [4]?
A: The value was 362 nM.

Q: Which “apparent Kd” value [3] does the source give for “GGGAGGGAGGCGGCCGCCACUGAUUUUCAUAUAUAUAUAACAUGAGGAUCACCCAUGUAGAUAUGCAGGACCGGGCCUUUUUUUU” here?
A: The value was 20.5 nM.

Q: And the “apparent Kd” value [4]?
A: The value was 17.6 nM.

Q: With “GGGCGCUAUCCCGCGAGGGAUAGCGUUCGUCGAGGACCGGUACGGCCGCCACUCGAACGAGUGGUGACAUGAGGAUCACCCAUGU” as the sequence, how does the “apparent Kd” value [1] read?
A: The value was 50.2 nM.

Q: And the “apparent Kd” value [2]?
A: The value was 68.8 nM.

Q: “CAUGCCAGGGCGGCCGCCACUGUGGCUACGGUACAUGAGGAUCACCCAUGUUUGUGGUUGAUCUACAGGACCGGGCCCUAGCACG” was tested. Which “apparent Kd” value [3] did it give?
A: The value was 118 nM.

Q: And the “apparent Kd” value [4]?
A: Its value is 238 nM.

Q: Which “apparent Kd” value [1] does the source give for “CGUAUUGGAAACAGUACGAGUGAUCCGGUCCGAGGACCGGUACGGCCGCCACUCGAAAAUAAAUAACAUGAGGAUCACCCAUGUA” here?
A: The value was 16.7 nM.

Q: What about the “apparent Kd” value [2] of the same sequence?
A: The value was 23.9 nM.

Q: Which results are given for “GAGUACACUACGGCCGCCACUCAAGGAGCUACAUAGCUCCUAGACAUGAGGAUCACCCAUGUACCGAGGACCGGGUAGAUCCUUA”?
A: apparent Kd [3]: 187 nM; apparent Kd [4]: 97.3 nM

Q: How did the “apparent Kd” value [1] turn out when “AGAUGAGUCACGGCCGCCACUCUUAUCAGGAUCACCCAUGGUUAACAUGAGGAUCACCCAUGUCUGAGGACCGGGUGAUGAGCAU” was run?
A: The value was 21.6 nM.

Q: What about the “apparent Kd” value [2] of the same sequence?
A: The value was 23.9 nM.
